Published values pooled from the literature.
Lines come from different studies, so protocols differ.
RET V804M: Proto-oncogene tyrosine-protein kinase receptor Ret (RET, Homo sapiens, UniProt P07949, V804M)
RET V804L: Proto-oncogene tyrosine-protein kinase receptor Ret (RET, Homo sapiens, UniProt P07949, V804L)
RET M918T: Proto-oncogene tyrosine-protein kinase receptor Ret (RET, Homo sapiens, UniProt P07949, M918T)
RET: Proto-oncogene tyrosine-protein kinase receptor Ret (RET, Homo sapiens, UniProt P07949)

SMILES | target | observed | technique | tested at | remaining binding
CNC(=O)c1ccc(Nc2ncc(C(F)(F)F)c(NCc3nccnc3N(C)S(C)(=O)=O)n2)cc1 | RET V804M | cell-free assay | competition with immobilised ligand | 0.1 µM | 30%
COc1cnc(Nc2cccc(S(N)(=O)=O)c2)nc1N1CCN(c2ccccc2)C(=O)C1 | RET V804L | binding | competition with immobilised ligand | 1 µM | 98%
Cc1cnc(Nc2ccc(C(=O)N3CCC(N4CCCC4)CC3)cc2)nc1-c1cc2ccccc2s1 | RET V804L | binding | competition with immobilised ligand | 1 µM | 11%
c1cncc(-c2cccc(Nc3nccc(NC4CCCCC4)n3)c2)c1 | RET V804L | binding | competition with immobilised ligand | 10 µM | 10%
CN1CCN(c2ccc(Nc3nccc(-c4ccccc4)n3)cc2C(F)(F)F)CC1 | RET M918T | binding | – | 10 µM | 27%
O=C(N[C@H]1CCCCC/C=C\C2C[C@@]2(C(=O)O)NC(=O)[C@@H]2C[C@@H](Oc3ccncc3)CN2C1=O)OC1CCCC1 (some centres unmarked) | RET | binding | competition with immobilised ligand | 1 µM | 94%
C[C@@H](c1ccc(-n2cnc3c(N)ncnc32)cc1)N1CCc2nn(C)c(Cc3ccccc3)c2C1=O | RET V804L | binding | competition with immobilised ligand | 0.1 µM | 99%
O=C(c1ccc(Nc2nccc(-c3cc4ccccc4s3)n2)cc1)N1CCC(N2CCCC2)CC1 | RET V804M | binding | competition with immobilised ligand | 1 µM | 99%
O=C(Nc1c[nH]nc1C(=O)NC1CCNCC1)c1cc(F)cc(F)c1 | RET M918T | binding | competition with immobilised ligand | 1 µM | 100%
O=C(c1ccc(Nc2ncc(Cl)c(-c3ccc(Cl)s3)n2)cc1)N1CCC(N2CCCC2)CC1 | RET M918T | binding | competition with immobilised ligand | 1 µM | 8.4%
CN1CCN(c2ccc(Nc3nccc(-c4cccc([N+](=O)[O-])c4)n3)cc2C(F)(F)F)CC1 | RET V804M | binding | – | 10 µM | 49%
CNC(=O)[C@@H]1CC[C@@H](n2c(-c3ccc4cnccc4c3)nc3ccc(C(=O)NCc4cccc(C(N)=O)c4)cc32)C1 | RET | binding | competition with immobilised ligand | 1 µM | 96%
CS(=O)(=O)NCC[C@H](NC(=O)c1cncc2c1cnn2-c1ccc(F)cc1)c1ccnc(S(C)(=O)=O)c1 | RET | cell-free assay | competition with immobilised ligand | 1 µM | 91%
CC1CCCN1c1nccc(-c2cnn3ncccc23)n1 (centres unmarked) | RET | binding | – | 1 µM | 100%
CCN1CCN(Cc2ccc(C(=O)Nc3ccc(C)c(Oc4ccc5c(c4)CC(=O)N5)c3)cc2C(F)(F)F)CC1 | RET | binding | competition with immobilised ligand | 1 µM | 14%
N[C@@H]1CCN(c2nccc(-c3cnn4ncccc34)n2)C1 | RET | binding | – | 1 µM | 100%
C=CC(=O)N1CCC(C(=O)NCC(=O)N2CCN(c3nc(-c4cnc(N)nc4C(F)F)nc(N4CCOCC4)n3)CC2)CC1 | RET M918T | binding | competition with immobilised ligand | 1 µM | 97%
N#CC1(c2ccccn2)CCN(Cc2cc(C(=O)N3CCCC3)c(=O)n3ccccc23)CC1 | RET M918T | cell-free assay | competition with immobilised ligand | 1 µM | 88%

SMILES | target | observed | technique | tested at | remaining binding
O=C(NCCCN1CCOCC1)c1ccc(Nc2ncc(Cl)c(-c3ccc(Cl)s3)n2)cc1 | RET | binding | competition with immobilised ligand | 1 µM | 24%
COc1ncc2cc3ccccc3nc2c1C#N | RET V804M | cell-free assay | competition with immobilised ligand | 5 µM | 98%
O=C(c1ccc(Nc2ncc(Cl)c(-c3cc4ccccc4s3)n2)cc1)N1CCC(N2CCCC2)CC1 | RET V804L | binding | competition with immobilised ligand | 1 µM | 23%
O=C(NCC1CCOCC1)c1n[nH]cc1NC(=O)c1c(F)cccc1F | RET M918T | binding | competition with immobilised ligand | 1 µM | 96%
F[C@@H]1CCN(c2nccc(-c3cnn4ncccc34)n2)C1 | RET M918T | binding | – | 1 µM | 100%
Nc1ncc2c(n1)-c1c([nH]c3ccc(C#CC4CC4)cc13)CCCC2 | RET | binding | competition with immobilised ligand | 1 µM | 91%
O=C(NCCCN1CCOCC1)c1ccc(Nc2nccc(-c3cc4ccccc4s3)n2)cc1 | RET | binding | competition with immobilised ligand | 1 µM | 55%
CN(C)c1nccc(-c2cnc3ncccn23)n1 | RET V804M | binding | – | 1 µM | 93%
COc1cnc(Nc2cccc(S(N)(=O)=O)c2)nc1N1CCN(c2ccccc2)CC1 | RET M918T | binding | competition with immobilised ligand | 1 µM | 49%
CCCCN(CCCC)C(=O)CN1C[C@@H](c2cc(OC)c3c(c2)OCO3)[C@H](C(=O)O)[C@H]1CC(C)(C)CCC | RET V804L | cell-free assay | competition with immobilised ligand | 1 µM | 100%
FC(F)(F)Oc1cccc(-c2cnc3ccc(-c4ccncc4)nn23)c1 | RET | cell-free assay | competition with immobilised ligand | 5 µM | 86%
C[C@@H]1CCN(c2nccc(-c3cnn4ncccc34)n2)C1 | RET | binding | – | 1 µM | 70%
O=C(O)c1cc(-c2ccc(C3CCNCC3)cc2)c2ccc(-c3ccc(C(F)(F)F)cc3)cc2c1 | RET V804M | cell-free assay | competition with immobilised ligand | 1 µM | 100%
COc1ccnn2ncc(-c3ccnc(N(C)C)n3)c12 | RET V804L | binding | – | 1 µM | 100%
C[C@@H]1CN(c2cc(-c3nn(C)c4ccc(OC5(C)CC5)cc34)ncn2)C[C@H](C)O1 | RET V804L | cell-free assay | competition with immobilised ligand | 1 µM | 72%
CN(C)c1nccc(-c2cnn3ncccc23)n1 | RET V804M | binding | – | 1 µM | 100%
CC(C)CC(=O)N1CCc2nc(-c3ccc(Br)cc3)nc(N(C)Cc3ccccc3)c2C1 | RET V804M | cell-free assay | competition with immobilised ligand | 0.1 µM | 82%
